Active and inactive are the calls of the source. No cut-off for these calls is given here.
Experiments:
DCN1-like protein 2 = DCN1-like protein 2 (Homo sapiens, UniProt Q6PH85); test: Binding affinity to N-terminal GST tagged recombinant DCN2 (unknown origin) (62 to 259 residues) expressed in Escherichia coli BL21(DE3) assessed as reduction in DCN1-FAM-labelled N-terminal acetylated UBE2M (1 to 21 residues) protein-protein interaction after 30 mins by HTRF assay
Method in brief: (§1)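 HTRF competition: 5nM GST-tagged DCN (1-5) and 5nM AcUBE2M1-21-biotin peptide, with streptavidin-XL665 and anti-GST cryptate, in 100mM phosphate buffer pH 6.5 with 0.02% Tween-20. Cocktail pre-incubated 30min at room temperature, compound added, then 30min more. Excitation 320nm, emission 615/665nm. Ki from three independent repeats, mean ± SD.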

PC-9 [1] = test: Induction of apoptosis in human PC9 cells assessed as necrotic cells at 10 uM after 48 hrs by Annexin V-FITC/propidium iodide staining based flow cytometry (reference value: 1.34%); type: functional
Method in brief: (§2)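 PC9 cells seeded in 6-well plates (1~2×10^6 cells/mL), incubated overnight, then exposed to 0, 2.5, 5 or 10µM compound for 48h. Harvested cells stained with Annexin-V-FITC/PI for 30 min and analysed by flow cytometry. Three individual experiments; means ± SD.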

NCI-H1975 [2] = test: Induction of apoptosis in human NCI-NCI-H1975 cells assessed as late apoptotic cells at 10 uM after 48 hrs by Annexin V-FITC/propidium iodide staining based flow cytometry (reference value: 0.46%); type: functional
DCN1-like protein 4 = biological target: T1, DCN1-like protein 4 (Homo sapiens, UniProt Q92564); test: Binding affinity to N-terminal GST tagged recombinant DCN4 (unknown origin) (102 to 292 residues) expressed in Escherichia coli BL21(DE3) assessed as reduction in DCN1/FAM-labelled N-terminal acetylated UBE2M (1 to 21 residues) protein-protein interaction after 30 mins by HTRF assay; method in brief: as §1
T1 sequence (Q92564 whole entry): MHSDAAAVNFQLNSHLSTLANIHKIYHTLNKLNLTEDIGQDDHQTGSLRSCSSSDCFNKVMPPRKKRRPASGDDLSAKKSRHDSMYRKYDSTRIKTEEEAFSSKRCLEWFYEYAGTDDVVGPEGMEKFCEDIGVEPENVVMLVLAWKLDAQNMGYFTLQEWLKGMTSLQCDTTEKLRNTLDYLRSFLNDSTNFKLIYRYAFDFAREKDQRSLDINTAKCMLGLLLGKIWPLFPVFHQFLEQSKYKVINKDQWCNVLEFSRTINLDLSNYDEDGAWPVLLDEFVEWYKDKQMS

A549 [3] = test: Induction of apoptosis in human A549 cells assessed as necrotic cells at 2.5 uM after 48 hrs by Annexin V-FITC/propidium iodide staining based flow cytometry (reference value: 0.88%); type: functional
SMMC-7721 = test: Antiproliferative activity against human SMMC7721 after 72 hrs by MTT assay; type: functional, cell-based; settings: SMMC-7721, 72 h
Method in brief: (§3)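 MTT viability assay: cells seeded at 2~5×10^3 per well, exposed to serial dilutions of compound for 72h, then MTT (5 mg/mL in PBS) added for 4h at 37°C. Formazan dissolved in DMSO and read at 490nm. IC50 reported as mean ± SD of three independent experiments.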

PC-9 [4] = test: Induction of apoptosis in human PC9 cells assessed as viable cells at 5 uM after 48 hrs by Annexin V-FITC/propidium iodide staining based flow cytometry (reference value: 95.7%); type: functional; settings: PC-9, 48 h, read-out: Activity; method in brief: as §2
A549 [5] = test: Induction of apoptosis in human A549 cells assessed as late apoptotic cells at 2.5 uM after 48 hrs by Annexin V-FITC/propidium iodide staining based flow cytometry (reference value: 2.61%); type: functional
L02 = test: Antiproliferative activity against human L02 after 72 hrs by MTT assay; type: cell-based; settings: l02, 72 h; method in brief: as §3
NCI-H1975 [6] = test: Effect on HO-1 accumulation in human […] cells transfected with DCN1 siRNA3 by densitometric method; type: functional, cell-based
Method in brief: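 H1975 or PC9 cells seeded in 6-well plates for 16-24h, transfected with DCN1 siRNA#3 by lipofection, with or without compound, and collected three days later. Western blot for Cullin3, DCN1, NRF2, HO-1 and NQO1, with densitometry normalized to GAPDH. Three individual experiments, means ± SD.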

NCI-H1975 [7] = test: Induction of apoptosis in human NCI-NCI-H1975 cells assessed as viable cells at 2.5 uM after 48 hrs by Annexin V-FITC/propidium iodide staining based flow cytometry (reference value: 96.1%); type: functional; settings: NCI-H1975, 48 h, read-out: Activity
DCN1-like protein 5 = biological target: T2, DCN1-like protein 5 (Homo sapiens, UniProt Q9BTE7); test: Binding affinity to N-terminal GST tagged recombinant DCN5 (unknown origin) (47 to 237 residues) expressed in Escherichia coli BL21(DE3) assessed as reduction in DCN1/FAM-labelled N-terminal acetylated UBE2M (1 to 21 residues) protein-protein interaction after 30 mins by HTRF assay; method in brief: as §1
T2 sequence (Q9BTE7 whole entry): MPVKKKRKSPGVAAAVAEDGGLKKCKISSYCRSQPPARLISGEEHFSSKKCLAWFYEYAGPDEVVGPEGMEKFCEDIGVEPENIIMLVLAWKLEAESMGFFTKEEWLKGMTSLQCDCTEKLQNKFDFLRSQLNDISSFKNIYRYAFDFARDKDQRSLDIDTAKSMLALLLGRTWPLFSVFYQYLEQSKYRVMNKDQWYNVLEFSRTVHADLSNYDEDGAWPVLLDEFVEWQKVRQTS

[8] = biological target: T3, NEDD8-activating enzyme E1 catalytic subunit (Homo sapiens) (UniProt Q8TBC4); test: Inhibition of NEDD8-activating enzyme E1C (unknown origin) assessed as effect on NEDD8/UBE2M complex formation up to 100 uM pre-incubated for 10 mins followed by Mg-ATP addition after 60 mins by SDS-PAGE analysis
T3 sequence (whole entry): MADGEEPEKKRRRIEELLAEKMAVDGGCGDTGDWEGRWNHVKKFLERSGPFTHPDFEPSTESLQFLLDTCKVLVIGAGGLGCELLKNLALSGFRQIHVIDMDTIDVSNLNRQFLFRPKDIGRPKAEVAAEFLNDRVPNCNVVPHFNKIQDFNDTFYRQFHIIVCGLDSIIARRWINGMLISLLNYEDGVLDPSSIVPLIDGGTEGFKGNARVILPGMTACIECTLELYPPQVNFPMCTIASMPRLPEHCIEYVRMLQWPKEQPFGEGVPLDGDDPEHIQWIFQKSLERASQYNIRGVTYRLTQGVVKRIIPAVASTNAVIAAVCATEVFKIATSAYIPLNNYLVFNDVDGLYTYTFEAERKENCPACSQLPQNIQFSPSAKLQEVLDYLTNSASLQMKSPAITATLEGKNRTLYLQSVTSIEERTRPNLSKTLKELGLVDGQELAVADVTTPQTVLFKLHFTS
Method in brief: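 Cell-free NEDD8~UBE2M formation: NEDD8 E1 mixed with NEDD8, UBE2M and compound (10 and 20µM reference inhibitor, or 1, 10 and 100µM test compound) in reaction buffer, 10 min at room temperature. Started with Mg-ATP, incubated 60 min at 37°C, then 1mM DTT and non-reducing loading buffer added. Resolved on 12% SDS-PAGE.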

Sequence of DCN1-like protein 2 (Q6PH85 whole entry, the tested form may be a part): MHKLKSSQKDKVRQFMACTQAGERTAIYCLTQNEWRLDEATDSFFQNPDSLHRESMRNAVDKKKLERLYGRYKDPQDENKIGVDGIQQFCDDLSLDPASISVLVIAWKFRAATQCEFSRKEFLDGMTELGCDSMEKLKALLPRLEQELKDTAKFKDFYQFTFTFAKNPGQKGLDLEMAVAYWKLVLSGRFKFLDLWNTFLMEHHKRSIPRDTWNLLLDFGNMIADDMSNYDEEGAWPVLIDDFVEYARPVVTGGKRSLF

C#CCSc1nc(Sc2nccs2)c(C#N)c(-c2ccc(C)cc2)n1
Ki (DCN1-like protein 2): 66.2 nM
Activity (PC-9 [1]): 17.4%
Activity (NCI-H1975 [2]): 46.9%
Ki (DCN1-like protein 4): 807 nM
Activity (A549 [3]): 1.22%
IC50 (SMMC-7721): 2450 nM
viability at 5 µM (PC-9 [4]): 63.8%
Activity (A549 [5]): 10.3%
Activity (L02): Non-Toxic
Activity (NCI-H1975 [6]): inactive
viability at 2.5 µM (NCI-H1975 [7]): 80%
Ki (DCN1-like protein 5): 2140 nM
inhibition [8]: inactive

From ChEMBL document CHEMBL4396897, “Potent 5-Cyano-6-phenyl-pyrimidin-Based Derivatives Targeting DCN1-UBE2M Interaction” (J Med Chem, 2019)
